Results published in ChEMBL document CHEMBL1138799, “4-benzyl- and 4-benzoyl-3-dimethylaminopyridin-2(1H)-ones, a new family of potent anti-HIV agents: optimization and in vitro evaluation against clinically important HIV mutant strains” (J Med Chem, 2004).

Assays:
[1] = system: Human immunodeficiency virus 1; test: Selectivity index of cytotoxic activity (CC50) to inhibitory activity (IC50) relative to LAI cell line; type: functional
How it was run: (§1)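 MT4 human T-lymphoblastoid cells were grown in RPMI 1640 with 10% fetal calf serum and antibiotics at 37 °C and 5% CO2. A compound concentration series was combined with HIV-1 LAI at 200 CCID50/well and 30 000 cells/well. Mock-infected cultures with the same concentrations were run in parallel to measure cytotoxicity. After 5 days, cell viability was read by MTT colorimetry. EC50 is the concentration giving 50% infection versus the drug-free control.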

[2] = system: Human immunodeficiency virus 1; test: Inhibitory activity against HIV-1 mutant strain 188L; type: functional, organism-based
How it was run: (§2)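 Mutant HIV-1 made by recombining mutant PR-RT sequence into a PR-RT-deleted HXB2 proviral clone. Serial compound concentrations plated, then virus (200 CCID50/well) and MT4 cells (30 000 cells/well; RPMI 1640, 10% FCS) added; 5 days at 37 °C, 5% CO2; viability read by MTT. EC50 = concentration giving 50% infection versus drug-free control; mock-infected cultures run in parallel for toxicity.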

[3] = system: Human immunodeficiency virus 1; test: Inhibitory activity against HIV-1 mutant strain 181C; type: functional, organism-based; how it was run: as §2
[4] = system: Human immunodeficiency virus 1; test: Inhibitory activity against wild type HIV-1 LAI cell line; type: functional, organism-based; conditions: Human immunodeficiency virus 1, LAI; how it was run: as §1
[5] = system: Human immunodeficiency virus 1; test: Inhibitory activity against HIV-1 mutant strain 103N; type: functional, organism-based; how it was run: as §2

Row | Structure (SMILES) | Selectivity index [1] | IC50 [2] [nM] | IC50 [3] [nM] | IC50 [4] [nM] | IC50 [5] [nM]
1 | CCc1c(C)nc(O)c(N(C)C)c1C(=O)c1cccc(CC(C)C#N)c1 (stereo not drawn) | 12600 | 1990 | 500 | 8 | 50
2 | CCc1c(C)nc(O)c(N(C)C)c1Cc1ccc(C)cc1 | 316 |  | 10000 | 310 | 12600
3 | CCc1c(C)nc(O)c(N(C)C)c1C(=O)c1cccc(-c2ccco2)c1 | 158 |  |  | 60 | 
4 | CCc1c(C)nc(O)c(N(C)C)c1C(=O)c1cccc(/C=C/c2ccsc2)c1 | 1000 |  |  | 100 | 
5 | CCc1c(C)nc(O)c(N(C)C)c1C(=O)c1cccc(/C=C/c2cccn2C)c1 | 158 |  |  | 310 | 
6 | CCc1c(C)nc(O)c(N(C)C)c1C(=O)c1cccc(/C=C/c2ccccc2)c1 | 398 |  |  | 250 | 
7 | CCc1c(C)nc(O)c(N(C)C)c1Cc1cc(C)ccc1C | 631 |  |  | 150 | 1990
8 | CCc1c(C)nc(O)c(N(C)C)c1C(=O)c1cc(F)cc(C(F)(F)F)c1 | 31600 |  |  | 3 | 
9 | CCc1c(C)nc(O)c(N(C)C)c1C(=O)c1cccc(N(C)C)c1 | 251 |  |  | 390 | 
10 | CCc1c(C)nc(O)c(N(C)C)c1Cc1cccc(C(F)(F)F)c1 | 10000 | 5010 | 30 | 10 | 390
11 | CCc1c(C)nc(O)c(N(C)C)c1C(=O)c1cc(Br)cs1 | 10000 | 10000 | 630 | 3 | 100
12 | CCc1c(C)nc(O)c(N(C)C)c1C(=O)c1cccc(/C=C\c2cnccn2)c1 | 501 |  |  | 190 | 
13 | CCc1c(C)nc(O)c(N(C)C)c1C(=O)c1cccc(/C=C(\C#N)c2ccccc2)c1 | 16 |  |  | 1000 | 
14 | CCc1c(C)nc(O)c(N(C)C)c1C(=O)c1cccc(/C=C\c2ccncc2)c1 | 794 |  |  | 60 | 
15 | CCc1c(C)nc(O)c(N(C)C)c1C(=O)c1cccc(C(C)=O)c1 | 3160 | 10000 | 1000 | 10 | 120
16 | CCc1c(C)nc(O)c(N(C)C)c1C(=O)c1cccs1 | 6310 | 100000 | 3980 | 10 | 310
17 | CCc1c(C)nc(O)c(N(C)C)c1Cc1ccccc1C | 3980 | 7940 | 1000 | 20 | 1250
18 | CCOC(=O)/C=C/C=C/c1cccc(C(=O)c2c(CC)c(C)nc(O)c2N(C)C)c1 | 398 | 630 | 200 | 5 | 40
19 | CCc1c(C)nc(O)c(N(C)C)c1Cc1ccc(Br)cc1 | 63 |  |  | 1580 | 
20 | CCc1c(C)nc(O)c(N(C)C)c1C(=O)c1cccc(CNC(C)=O)c1 | 251 |  |  | 390 | 
21 | CCc1c(C)nc(O)c(N(C)C)c1C(=O)c1cccc(C(C)C#N)c1 (stereo not drawn) | 31600 | 250 | 120 | 3 | 8
22 | CCc1c(C)nc(O)c(N(C)C)c1Cc1nccn1C | 1 | 100000 |  | 100000 | 
23 | CCc1c(C)nc(O)c(N(C)C)c1C(=O)c1cccc(/C=C(\C)C#N)c1 | 6310 | 630 |  | 1 | 

Row | Structure (SMILES) | Selectivity index [1] | IC50 [2] [nM] | IC50 [3] [nM] | IC50 [4] [nM] | IC50 [5] [nM]
24 | CCc1c(C)nc(O)c(N(C)C)c1C(=O)c1cccc(C)c1 | 39800 | 1990 |  | 2 | 
25 | CCc1c(C)nc(O)c(N(C)C)c1C(=O)c1cccc(/C=C\c2nccs2)c1 | 501 |  |  | 150 | 
26 | CCc1c(C)nc(O)c(N(C)C)c1C(=O)c1cccc(NC(C)=O)c1 | 794 |  |  | 120 | 
27 | CCc1c(C)nc(O)c(N(C)C)c1C(=O)c1cccc(/C=C/c2ccncc2)c1 | 10000 |  |  | 10 | 
28 | CCc1c(C)nc(O)c(N(C)C)c1Cc1ccnc2ccccc12 | 20 |  | 63000 | 5010 | 79400
29 | CCOC(=O)/C(C#N)=C\c1cccc(C(=O)c2c(CC)c(C)nc(O)c2N(C)C)c1 | 631 |  |  | 150 | 
30 | CCc1c(C)nc(O)c(N(C)C)c1Cc1ccc(OC)c(C)c1 | 251 |  |  | 390 | 
31 | CCc1c(C)nc(O)c(N(C)C)c1C(=O)c1cccc(/C=C/c2ccco2)c1 | 5010 |  |  | 20 | 
32 | CCc1c(C)nc(O)c(N(C)C)c1Cc1ccc(N(C)C)cc1 | 8 |  | 10000 | 1250 | 10000
33 | CCc1c(C)nc(O)c(N(C)C)c1C(=O)c1cccc(-c2nccs2)c1 | 40 |  |  | 250 | 
34 | CCc1c(C)nc(O)c(N(C)C)c1Cc1nccs1 | 1580 |  | 500 | 60 | 1990
35 | CCc1c(C)nc(O)c(N(C)C)c1C(=O)c1cccc(/C=C/c2ccccn2)c1 | 1260 |  |  | 70 | 
36 | CCc1c(C)nc(O)c(N(C)C)c1Cc1ccc(C(F)(F)F)cc1 | 6 |  | 10000 | 1580 | 10000
37 | CCc1c(C)nc(O)c(N(C)C)c1C(=O)c1cccc(N2CCCC2=O)c1 | 2510 |  |  | 40 | 
38 | CCc1c(C)nc(O)c(N(C)C)c1Cc1ccc(C)c(C)c1 | 2510 |  | 400 | 40 | 1000
39 | CCc1c(C)nc(O)c(N(C)C)c1C(=O)c1cccc(C#Cc2ccccc2)c1 | 631 |  |  | 150 | 
40 | CCc1c(C)nc(O)c(N(C)C)c1C(=O)c1cccc(/C=C\c2ccco2)c1 | 794 |  |  | 60 | 
41 | CCc1c(C)nc(O)c(N(C)C)c1C(=O)c1cccc(/C=C/c2ccoc2)c1 | 631 |  |  | 70 | 
42 | CC/C=C/c1cccc(C(=O)c2c(CC)c(C)nc(O)c2N(C)C)c1 | 1260 |  |  | 50 | 
43 | CCNC(=O)Nc1cccc(C(=O)c2c(CC)c(C)nc(O)c2N(C)C)c1 | 50 |  |  | 1990 | 
44 | CCc1c(C)nc(O)c(N(C)C)c1C(=O)c1c(F)cccc1F | 2000 |  |  | 50 | 
45 | CCc1c(C)nc(O)c(N(C)C)c1C(=O)c1cccc(/C=C(\C#N)c2cccnc2)c1 | 200 |  |  | 60 | 
46 | CCOc1cccc(Cc2c(CC)c(C)nc(O)c2N(C)C)c1 | 794 |  |  | 10 | 

Row | Structure (SMILES) | Selectivity index [1] | IC50 [2] [nM] | IC50 [3] [nM] | IC50 [4] [nM] | IC50 [5] [nM]
47 | CCc1c(C)nc(O)c(N(C)C)c1Cc1ccc(C)cc1C | 10 |  | 100000 | 10000 | 100000
48 | CCc1c(C)nc(O)c(N(C)C)c1Cc1cccc(C)c1C | 200 |  | 2510 | 100 | 2510
49 | CCc1c(C)nc(O)c(N(C)C)c1C(=O)c1cccc(CN)c1 | 251 |  |  | 390 | 
50 | CCc1c(C)nc(O)c(N(C)C)c1Cc1c(C)cc(C)cc1C | 1 |  | 10000 | 10000 | 10000
51 | CCc1c(C)nc(O)c(N(C)C)c1C(=O)c1cccc(C(C)O)c1 (stereo not drawn) | 2000 |  |  | 50 | 
52 | CCc1c(C)nc(O)c(N(C)C)c1C(=O)c1cccc(NS(C)(=O)=O)c1 | 100 |  |  | 1000 | 
53 | CCc1c(C)nc(O)c(N(C)C)c1C(=O)c1cccc(/C=C\c2ccccn2)c1 | 63 |  |  | 1580 | 
54 | CCc1c(C)nc(O)c(N(C)C)c1C(=O)c1cccc(/C=C\Cc2ccccc2)c1 | 32 |  |  | 1580 | 
55 | CCc1c(C)nc(O)c(N(C)C)c1C(=O)c1cccc(/C=C(\C#N)c2cccs2)c1 | 126 |  |  | 190 | 
56 | CCc1c(C)nc(O)c(N(C)C)c1C(=O)c1cccc(/C=C\c2ccccc2)c1 | 79 |  |  | 1250 | 
57 | CCc1c(C)nc(O)c(N(C)C)c1C(=O)c1cccc(-c2ccccc2)c1 | 251 |  |  | 390 | 
58 | CCc1c(C)nc(O)c(N(C)C)c1C(=O)c1cccc(-n2cccc2)c1 | 631 |  |  | 70 | 
59 | CCc1c(C)nc(O)c(N(C)C)c1C(=O)c1cccc(/C=C/c2cccs2)c1 | 1260 |  |  | 70 | 
60 | CCc1c(C)nc(O)c(N(C)C)c1Cc1ccc(-c2ccccc2)cc1 | 3 |  | 10000 | 3980 | 10000
61 | CCc1c(C)nc(O)c(N(C)C)c1C(=O)c1cccc(N(CC)CC)c1 | 50 |  |  | 1990 | 
62 | CCc1c(C)nc(O)c(N(C)C)c1C(=O)c1ccc(C#N)cc1 | 32 |  |  | 3160 | 
63 | CCc1c(C)nc(O)c(N(C)C)c1Cc1ccc(Cl)cc1 | 50 |  | 6310 | 190 | 
64 | CCc1c(C)nc(O)c(N(C)C)c1C(=O)c1cccc(/C=C/c2nccs2)c1 | 3160 |  |  | 30 | 
65 | CCc1c(C)nc(O)c(N(C)C)c1C(=O)c1cccc(C=C(C#N)C#N)c1 | 3980 |  |  | 10 | 
66 | CCc1c(C)nc(O)c(N(C)C)c1C(=O)c1cccc(/C=C\c2cccnc2)c1 | 631 |  |  | 70 | 
67 | CCc1c(C)nc(O)c(N(C)C)c1C(=O)c1cccc(COc2ccccc2)c1 | 2510 |  |  | 30 | 
